Assay results published in ChEMBL document CHEMBL3244237, “Differences in antischistosomal and mutagenic properties between an isothiocyano- and an isocyanonitrodiphenylamine” (J Med Chem, 1977).

What was measured:
Salmonella typhimurium [1] = test: Mutagenic activity in Salmonella typhimurium TA-98 at 53 nmol/plate by Ames test; format: toxicity, organism-based; settings: salmonella enterica subsp. enterica serovar typhimurium
Salmonella typhimurium [2] = test: Mutagenic activity in Salmonella typhimurium TA-100 at 16 nmol/plate by Ames test in presence of rat liver microsomes S9 fraction; format: toxicity, organism-based; settings: salmonella enterica subsp. enterica serovar typhimurium
Schistosoma japonicum [3] = test: Antischistosomal activity against Schistosoma japonicum infected mouse assessed as reduction in number of worms at 5 mg/kg, po single dose; format: functional
Salmonella typhimurium [4] = test: Mutagenic activity in Salmonella typhimurium TA-98 at 158 nmol/plate by Ames test in presence of rat liver microsomes S9 fraction; format: toxicity, organism-based; settings: salmonella enterica subsp. enterica serovar typhimurium
Salmonella typhimurium [5] = test: Mutagenic activity in Salmonella typhimurium TA-98 at 16 nmol/plate by Ames test; format: toxicity, organism-based; settings: salmonella enterica subsp. enterica serovar typhimurium
Salmonella typhimurium [6] = test: Mutagenic activity in Salmonella typhimurium TA-100 at 53 nmol/plate by Ames test; format: toxicity, organism-based; settings: salmonella enterica subsp. enterica serovar typhimurium
Schistosoma japonicum [7] = test: Antischistosomal activity against Schistosoma japonicum infected mouse assessed as reduction in number of worms at 20 mg/kg, po single dose; format: functional
Schistosoma japonicum [8] = test: Antischistosomal activity against Schistosoma japonicum infected mouse assessed as mouse with parasital cures at 10 mg/kg, po single dose; format: functional
Schistosoma japonicum [9] = test: Antischistosomal activity against Schistosoma japonicum infected mouse assessed as mouse with parasital cures at 5 mg/kg, po single dose; format: functional
Salmonella typhimurium [10] = test: Mutagenic activity in Salmonella typhimurium TA-98 at 53 nmol/plate by Ames test in presence of rat liver microsomes S9 fraction; format: toxicity, organism-based; settings: salmonella enterica subsp. enterica serovar typhimurium
Salmonella typhimurium [11] = test: Mutagenic activity in Salmonella typhimurium TA-100 at 5 nmol/plate by Ames test in presence of rat liver microsomes S9 fraction; format: toxicity, organism-based; settings: salmonella enterica subsp. enterica serovar typhimurium
Schistosoma japonicum [12] = test: Antischistosomal activity against Schistosoma japonicum infected mouse assessed as mouse with parasital cures at 20 mg/kg, po single dose; format: functional
Schistosoma japonicum [13] = test: Antischistosomal activity against Schistosoma japonicum infected mouse assessed as reduction in number of worms at 7 mg/kg, po single dose; format: functional
Salmonella typhimurium [14] = test: Mutagenic activity in Salmonella typhimurium TA-98 at 5 nmol/plate by Ames test; format: toxicity, organism-based; settings: salmonella enterica subsp. enterica serovar typhimurium
Salmonella typhimurium [15] = test: Mutagenic activity in Salmonella typhimurium TA-98 at 158 nmol/plate by Ames test; format: toxicity, organism-based; settings: salmonella enterica subsp. enterica serovar typhimurium
Salmonella typhimurium [16] = test: Mutagenic activity in Salmonella typhimurium TA-100 at 53 nmol/plate by Ames test in presence of rat liver microsomes S9 fraction; format: toxicity, organism-based; settings: salmonella enterica subsp. enterica serovar typhimurium
Schistosoma japonicum [17] = test: Antischistosomal activity against Schistosoma japonicum infected mouse assessed as mouse with parasital cures at 7 mg/kg, po single dose; format: functional
Salmonella typhimurium [18] = test: Mutagenic activity in Salmonella typhimurium TA-98 at 16 nmol/plate by Ames test in presence of rat liver microsomes S9 fraction; format: toxicity, organism-based; settings: salmonella enterica subsp. enterica serovar typhimurium
Salmonella typhimurium [19] = test: Mutagenic activity in Salmonella typhimurium TA-100 at 16 nmol/plate by Ames test; format: toxicity, organism-based; settings: salmonella enterica subsp. enterica serovar typhimurium
Schistosoma japonicum [20] = test: Antischistosomal activity against Schistosoma japonicum infected mouse assessed as reduction in number of worms at 10 mg/kg, po single dose; format: functional
Salmonella typhimurium [21] = test: Mutagenic activity in Salmonella typhimurium TA-100 at 158 nmol/plate by Ames test in presence of rat liver microsomes S9 fraction; format: toxicity, organism-based; settings: salmonella enterica subsp. enterica serovar typhimurium
Salmonella typhimurium [22] = test: Mutagenic activity in Salmonella typhimurium TA-100 at 158 nmol/plate by Ames test; format: toxicity, organism-based; settings: salmonella enterica subsp. enterica serovar typhimurium
Salmonella typhimurium [23] = test: Mutagenic activity in Salmonella typhimurium TA-98 at 5 nmol/plate by Ames test in presence of rat liver microsomes S9 fraction; format: toxicity, organism-based; settings: salmonella enterica subsp. enterica serovar typhimurium
Salmonella typhimurium [24] = test: Mutagenic activity in Salmonella typhimurium TA-100 at 5 nmol/plate by Ames test; format: toxicity, organism-based; settings: salmonella enterica subsp. enterica serovar typhimurium
Schistosoma japonicum [25] = test: Antischistosomal activity against Schistosoma japonicum infected mouse assessed as mouse with parasital cures at 250 mg/kg, po single dose; format: functional
Schistosoma japonicum [26] = test: Antischistosomal activity against Schistosoma japonicum infected mouse assessed as mouse with parasital cures at 50 mg/kg, po single dose; format: functional
Salmonella typhimurium [27] = test: Mutagenic activity in Salmonella typhimurium TA-100 at 17 nmol/plate by Ames test in presence of rat liver microsomes S9 fraction; format: toxicity, organism-based; settings: salmonella enterica subsp. enterica serovar typhimurium
How it was run: (§1)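 Ames plate-incorporation assay in Salmonella typhimurium TA-98 or TA-100 with rat liver microsomal S9 fraction. Compound was dissolved in Me2SO, with final Me2SO held at 0.1 mL per 15 mL medium on every plate, controls included. The top level tested was near that giving 10% growth inhibition. Read-out was revertant count in excess of solvent controls.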

Schistosoma japonicum [28] = test: Antischistosomal activity against Schistosoma japonicum infected mouse assessed as mouse with parasital cures at 125 mg/kg, po single dose; format: functional
Salmonella typhimurium [29] = test: Mutagenic activity in Salmonella typhimurium TA-100 at 17 nmol/plate by Ames test; format: toxicity, organism-based; settings: salmonella enterica subsp. enterica serovar typhimurium
How it was run: as §1, with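 “TA-100 without” for “TA-100 with”, “liver S9.” for “liver microsomal S9 fraction.”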

Schistosoma japonicum [30] = test: Antischistosomal activity against Schistosoma japonicum infected mouse assessed as reduction in number of worms at 125 mg/kg, po single dose; format: functional
Salmonella typhimurium [31] = test: Mutagenic activity in Salmonella typhimurium TA-98 at 17 nmol/plate by Ames test in presence of rat liver microsomes S9 fraction; format: toxicity, organism-based; settings: salmonella enterica subsp. enterica serovar typhimurium; how it was run: as §1
Salmonella typhimurium [32] = test: Mutagenic activity in Salmonella typhimurium TA-100 at 60 nmol/plate by Ames test in presence of rat liver microsomes S9 fraction; format: toxicity, organism-based; settings: salmonella enterica subsp. enterica serovar typhimurium; how it was run: as §1
Schistosoma japonicum [33] = test: Antischistosomal activity against Schistosoma japonicum infected mouse assessed as reduction in number of worms at 50 mg/kg, po single dose; format: functional
Salmonella typhimurium [34] = test: Mutagenic activity in Salmonella typhimurium TA-98 at 60 nmol/plate by Ames test; format: toxicity, organism-based; settings: salmonella enterica subsp. enterica serovar typhimurium
How it was run: as §1, with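 “TA-100 without” for “TA-100 with”, “liver S9.” for “liver microsomal S9 fraction.”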

Schistosoma japonicum [35] = test: Antischistosomal activity against Schistosoma japonicum infected mouse assessed as reduction in number of worms at 500 mg/kg, po single dose; format: functional
Schistosoma japonicum [36] = test: Antischistosomal activity against Schistosoma japonicum infected mouse assessed as mouse with parasital cures at 500 mg/kg, po single dose; format: functional
Salmonella typhimurium [37] = test: Mutagenic activity in Salmonella typhimurium TA-98 at 17 nmol/plate by Ames test; format: toxicity, organism-based; settings: salmonella enterica subsp. enterica serovar typhimurium
How it was run: as §1, with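 “TA-100 without” for “TA-100 with”, “liver S9.” for “liver microsomal S9 fraction.”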

Salmonella typhimurium [38] = test: Mutagenic activity in Salmonella typhimurium TA-100 at 60 nmol/plate by Ames test; format: toxicity, organism-based; settings: salmonella enterica subsp. enterica serovar typhimurium
How it was run: as §1, with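 “TA-100 without” for “TA-100 with”, “liver S9.” for “liver microsomal S9 fraction.”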

Salmonella typhimurium [39] = test: Mutagenic activity in Salmonella typhimurium TA-98 at 60 nmol/plate by Ames test in presence of rat liver microsomes S9 fraction; format: toxicity, organism-based; settings: salmonella enterica subsp. enterica serovar typhimurium; how it was run: as §1
Schistosoma japonicum [40] = test: Antischistosomal activity against Schistosoma japonicum infected mouse assessed as reduction in number of worms at 250 mg/kg, po single dose; format: functional

In the case of `O=[N+]([O-])c1ccc(Nc2ccc(N=C=S)cc2)cc1` [AMOSCANATE], the Activity (Salmonella typhimurium [1]) is reported as “Non-toxic”, the Activity (Salmonella typhimurium [2]) is reported as “Non-toxic” and the inhibition in vivo at 5 mg/kg (Schistosoma japonicum [3]) is reported as 68%. The Activity (Salmonella typhimurium [4]) was “Non-toxic”, the Activity (Salmonella typhimurium [5]) was “Non-toxic” and the Activity (Salmonella typhimurium [6]) was “Non-toxic”. The inhibition in vivo at 20 mg/kg (Schistosoma japonicum [7]) was 100%, the Activity (Schistosoma japonicum [8]) was 92% and the Activity (Schistosoma japonicum [9]) was 14%. The Activity (Salmonella typhimurium [10]) was “Non-toxic”, the Activity (Salmonella typhimurium [11]) was “Non-toxic” and the Activity (Schistosoma japonicum [12]) was 100%. For the same molecule, the inhibition in vivo at 7 mg/kg (Schistosoma japonicum [13]) was 82%, the Activity (Salmonella typhimurium [14]) was “Non-toxic” and the Activity (Salmonella typhimurium [15]) was “Non-toxic”. For the same molecule, the Activity (Salmonella typhimurium [16]) was “Non-toxic”, the Activity (Schistosoma japonicum [17]) was 25% and the Activity (Salmonella typhimurium [18]) was “Non-toxic”. The Activity (Salmonella typhimurium [19]) was “Non-toxic”, the inhibition in vivo at 10 mg/kg (Schistosoma japonicum [20]) was 99% and the Activity (Salmonella typhimurium [21]) was “Non-toxic”. For the same molecule, the Activity (Salmonella typhimurium [22]) was “Non-toxic”, the Activity (Salmonella typhimurium [23]) was “Non-toxic” and the Activity (Salmonella typhimurium [24]) was “Non-toxic”.
In the case of `O=C=Nc1ccc(Nc2ccc([N+](=O)[O-])cc2)cc1`, the Activity (Schistosoma japonicum [25]) is reported as 0%, the Activity (Schistosoma japonicum [26]) is reported as 0% and the Activity (Salmonella typhimurium [27]) is reported as “Toxic”. The Activity (Schistosoma japonicum [28]) was 0%, the Activity (Salmonella typhimurium [29]) was “Toxic” and the inhibition in vivo at 125 mg/kg (Schistosoma japonicum [30]) was 0%. The Activity (Salmonella typhimurium [31]) was “Toxic”, the Activity (Salmonella typhimurium [32]) was “Toxic” and the inhibition in vivo at 50 mg/kg (Schistosoma japonicum [33]) was 0%. For the same molecule, the Activity (Salmonella typhimurium [34]) was “Toxic”, the inhibition in vivo at 500 mg/kg (Schistosoma japonicum [35]) was 0% and the Activity (Schistosoma japonicum [36]) was 0%. For the same molecule, the Activity (Salmonella typhimurium [37]) was “Toxic”, the Activity (Salmonella typhimurium [38]) was “Toxic” and the Activity (Salmonella typhimurium [39]) was “Toxic”. It also gave an inhibition in vivo at 250 mg/kg (Schistosoma japonicum [40]) of 0%.
